Sampled rows, rich in hits. Any-hit rate of the full collection: about 1.7%.
IDE act = boosts human insulin-degrading enzyme activity in HEK cells | P14735 | FAbeta-B cleavage, fluorescence polarization; 0% vehicle, 100% cell-free pure enzyme wells | activation, % at 5.96 µM | 340,000 tested, 0.073% active | AID 493087;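 active means activation above the mean of all tested compounds plus 3 SD, set per screening campaign, cut at about 17% in these data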
IDE cell inh = inhibits human insulin-degrading enzyme in HEK cells; inhibition, % at 5.59 µM; FAbetaB cleavage, fluorescence polarization; 320,000 tested, 0.41% active;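 active means percent inhibition above the average of all tested compounds plus 3 SD, set per screening campaign, cut at about 16% in these data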;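 further: IDE supplied by intact live HEK cells; FP after avidin binding of uncleaved biotin substrate so inhibition keeps polarization high; 0% = DMSO wells and 100% = 60 µM reference IDE inhibitor Ii1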
HNF4A DNA FP = change in binding of human HNF4 alpha to DNA. P41235. HNF4a-FITC DNA binding, fluorescence polarization, 1 h. activity change, % at 10 µM. 360,000 tested, 0.3% active. AID 1224865; in the data active means activity change above about 30%, passing the limit was not always enough
Target sequence (P41235 whole entry, looked up): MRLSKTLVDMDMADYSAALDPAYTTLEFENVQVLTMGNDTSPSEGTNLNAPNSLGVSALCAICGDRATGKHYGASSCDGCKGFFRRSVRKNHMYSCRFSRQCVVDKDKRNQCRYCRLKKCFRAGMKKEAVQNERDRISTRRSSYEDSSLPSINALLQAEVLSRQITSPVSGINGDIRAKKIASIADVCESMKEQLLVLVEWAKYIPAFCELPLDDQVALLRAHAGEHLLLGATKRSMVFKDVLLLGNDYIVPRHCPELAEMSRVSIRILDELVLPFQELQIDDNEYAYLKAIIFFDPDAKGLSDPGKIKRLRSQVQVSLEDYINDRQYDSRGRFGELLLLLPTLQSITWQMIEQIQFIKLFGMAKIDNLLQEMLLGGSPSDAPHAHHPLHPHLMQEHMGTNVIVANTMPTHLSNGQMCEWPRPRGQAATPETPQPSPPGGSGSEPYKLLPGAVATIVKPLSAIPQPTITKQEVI
TPT1 inhibitor = C. albicans TPT1 enzyme inhibition; recombinant caTPT1, FP RNA substrate dephosphorylation; inhibition, % at 5 µM; 300,000 tested, 0.81% active; AID 1962;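 active means inhibition above the mean of all tested compounds plus 3 SD, set per screening campaign, cut at about 24% in these data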;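 further: plate controls were DMSO alone for no effect and ferristatin control at 100 nM for full effect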
Rpn11 inh = blocks the human proteasome subunit Rpn11; O00487; calls only at 20 µM; human 26S proteasome, Ub4-pepOG fluorescence polarization; 20S core pre-blocked with epoxomicin; 360,000 tested, 0.59% active;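 active means inhibition at 20 µM, scaled to each plate's controls, above about 33%, limit read from the data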
CSN deneddyl inh = blocks human CSN-mediated cullin deneddylation; inhibition, % at 12.5 µM; AID 651999; Q92905; Purified CSN, SCF-Nedd8-OG deneddylation, fluorescence polarization; 360,000 tested, 0.38% active;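 active means pattern-corrected inhibition above about 35%, with an unprinted fluorescence ratio check between 0.5 and 1.5, limit read from the data, passing the limit was not always enough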;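 further: 0% = enzyme with substrate and 100% = substrate without enzyme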
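Test system: purified human Csn5 enzyme expressed in HEK293T cells. Amount: 0.24 nM enzyme. Reagent: SCFSkp2-Nedd8OG substrate at 10 nM final. Schedule: 90 min incubation of compound, enzyme and substrate at room temperature. Detection: fluorescence polarization. Read-out: % inhibition of substrate cleavage by Csn5.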
IDE cell inh cf = confirmation of human insulin-degrading enzyme inhibitors in cells; 1,200 tested, 51% active; shares compounds with IDE cell inh; HEK cells, FAbetaB cleavage, fluorescence polarization; AID 435028; inhibition, % at 5.59 µM;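 active means mean inhibition across triplicate wells above the cutoff set by the earlier primary insulin-degrading enzyme screen, cut at about 16% in these data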;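 further: 0% = DMSO wells and 100% = 60 µM reference IDE inhibitor Ii1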
HEK293 tox = HEK cell cytotoxicity, counter-screen for IDE inhibitors. shares compounds with IDE cell inh. HEK293 cytotoxicity, ATP luminescence. inhibition, % at 5.59 µM. 1,200 tested, 28% active; in the data active means inhibition above about 22%;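 further: 0% = vehicle wells and 100% = reference cytotoxic drug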
IDE FP artifact = fluorescent artifact in IDE inhibitor FP assay. shares compounds with IDE cell inh. FP counterscreen for fluorescent artifacts, IDE probe project. IC50, µM. 30 tested, under 10 active. AID 588718; call rule not given here
The depositor's hits bear a star; i = inactive; nt = no result shown.

SMILES	IDE act	IDE cell inh	HNF4A DNA FP	TPT1 inhibitor	Rpn11 inh	CSN deneddyl inh	IDE cell inh cf	HEK293 tox	others
CCc1ccc(C(=O)N/N=C/c2ccc(Cl)cc2Cl)nc1	nt	17.6*	nt	0.8	nt	nt	9.7	8.0
CN(CC(=O)Nc1ccc2c(c1)CCC2)CC(=O)Nc1ccccc1Br	-5.0	18.7*	1.1	-3.0	i	1.2	4.0	7.5
COc1cnc(N(C)C)nc1Sc1ccc(Cl)cc1	1.6	2.7	-0.2	0.6	i	3.4	nt	nt
Cc1cc(C)c(-c2csc(NC(=O)c3n[nH]c(=O)c4ccccc34)n2)c(C)c1	-1.8	0.4	0.1	-4.3	i	1.3	nt	nt
O=C(C1CC1)N1CCN(c2ccnc3cc(Cl)ccc23)CC1	-31.2	21.6*	-2.9	-2.7	i	-1.7	16.4*	13.2	IDE FP artifact=>54.7
O=C(c1ccco1)N1CCN(CCCCN2C(=O)c3ccccc3C2=O)CC1	1.7	0.1	4.7	2.9	i	0.7	nt	nt
Cc1ccc2nc(N3C(=O)C(O)=C(C(=O)c4ccco4)C3c3ccc(O)cc3)sc2c1 (configuration not stated)	2.7	2.5	6.0	5.6	i	11.8	nt	nt
COc1ccc2[nH]c3c(N4CCc5ccccc5C4)ncnc3c2c1	-26.9	20.4*	-0.4	-6.9	i	1.4	13.0	72.7*
O=C(O)/C=C/c1ccc2ccccc2n1	5.1	0.1	-0.6	1.3	i	-1.5	nt	nt
O=C(CSc1nnc(CCCOc2ccc(Cl)cc2Cl)o1)Nc1ccc(C(=O)O)cc1	1.8	18.0*	-2.6	-0.7	i	-2.9	5.6	7.0
Cc1c(NC(=O)/C(C#N)=C/c2ccc(-c3ccc(Cl)cc3)o2)c(=O)n(-c2ccccc2)n1C	-25.4	63.7*	-1.6	3.1	i	-0.5	40.2*	19.1
COc1ccc(OC)c(Nc2cc3ccccc3c(=O)[nH]2)c1	0.3	4.8	6.8	8.6	i	26.1	nt	nt
O=C(CSc1nc(-c2ccccc2)nc2ccccc12)Nc1cccc(C(=O)O)c1	nt	2.1	-1.2	-2.9	i	-0.7	nt	nt
Cn1cc([N+](=O)[O-])c(C(=O)NCC(=O)O)n1	8.2	-1.0	0.9	-0.3	i	-5.9	nt	nt
C=CCn1c(O)c(N=NC(=S)Nc2cccc(C)c2)c2ccccc21	-4.2	24.5*	1.0	-1.2	i	-1.4	2.1	81.9*
Cc1cccn2c(=S)[nH]nc12	-3.4	nt	4.1	nt	i	-1.9	nt	nt
CC(C)(C)C(=O)N1CCN(c2ccnc3cc(Cl)ccc23)CC1	-23.4	33.6*	-0.4	3.2	i	-4.4	16.6*	16.4
Cc1cc(C)c2nc(/N=C(\N)NC(=O)c3ccccc3)nc(C)c2c1	5.0	16.8*	-0.3	-3.7	i	0.4	3.6	9.8
CCn1c(O)c(N=NC(=O)C(O)c2ccccc2)c2ccccc21 (configuration not stated)	-2.2	-1.5	0.2	-0.4	i	5.6	nt	nt
Cn1c(=O)n(C)c2cc(NC(=O)c3ccccc3NS(C)(=O)=O)ccc21	4.2	-0.2	-2.6	0.5	i	1.8	nt	nt
CC(=O)Oc1c(Cl)cc(Cl)cc1/C=C/c1ccc2ccccc2n1	-64.7	45.1*	1.3	6.2	i	3.4	68.0*	12.1
C/C(=N/NC(=O)CN1CCN(Cc2ccccc2Cl)CC1)c1cccs1	nt	9.5	1.1	-1.8	i	-1.4	nt	nt
COc1cc(/C=C(/C#N)c2nc3ccccc3[nH]2)ccc1OC(=O)c1ccco1	-92.8	67.3*	33.4	3.5	i	14.1	142.3*	7.2
CSc1ccccc1C(=O)C1CCCN(C(=O)c2cc(C(C)C)no2)C1 (configuration not stated)	1.6	-2.1	-2.1	-7.1	i	2.9	nt	nt
COc1ccc(-c2cc(-c3ccc(OC)c(OC)c3)n[nH]2)c(O)c1	-4.2	17.4*	1.0	-5.0	i	-0.5	8.3	14.0
SMILES	IDE act	IDE cell inh	HNF4A DNA FP	TPT1 inhibitor	Rpn11 inh	CSN deneddyl inh	IDE cell inh cf	HEK293 tox	others
N#Cc1ccccc1Cn1cc(/C=C/[N+](=O)[O-])c2ccccc21	-4.1	16.5*	1.9	4.0	i	6.0	4.6	84.9*
O=C(NCCC1=CCCCC1)Nc1ccc2nsnc2c1	-22.8	31.1*	-1.3	-4.5	i	1.7	17.0*	10.9
COCCNC(=O)c1c(CSc2ccc(Cl)cc2)noc1C(=O)NCc1ccccc1	0.6	-1.7	-3.4	3.4	i	0.0	nt	nt
CCc1nc(NCc2cccs2)c2nnn(Cc3ccccc3)c2n1	nt	nt	1.5	nt	i	7.4	nt	nt
CC(=O)Nc1ccc(OS(=O)(=O)c2ccc(C(C)(C)C)cc2)cc1	nt	-1.5	nt	-4.1	nt	nt	nt	nt
Cc1ccc(S(=O)(=O)Nc2ccc3oc(=O)sc3c2)c(C)c1	-3.1	18.4*	0.0	-3.8	i	0.0	6.9	4.2
Cc1cc(C)c2c(N)c(C(=O)NN)sc2n1	-3.0	-0.3	0.7	1.2	i	1.1	nt	nt
Cn1cnnc1SCC(=O)N1N=C2/C(=C/c3ccco3)CCCC2C1c1ccco1 (configuration not stated)	-23.5	16.7*	-3.4	-0.9	i	3.3	9.5	12.5
COc1ccc2nc3sc(C(=O)N4CCN(C)CC4)cc3cc2c1	3.3	5.2	-0.7	-0.9	i	-1.0	nt	nt
N#Cc1ccc(NC(=O)COC(=O)c2ccc(F)c(S(=O)(=O)N3CCOCC3)c2)cc1	-1.0	4.5	1.9	nt	i	-3.3	nt	nt
Cc1ccc(C(=O)N2CCN(c3ncnc4c(C)csc34)CC2)cc1	-4.5	18.6*	2.7	-2.8	i	-7.4	7.2	17.3
COc1ccccc1NC(=O)N1CCN(c2cc(-c3ccccc3)nc3ncnn23)CC1	-14.6	18.6*	2.0	-3.3	i	1.4	-0.2	22.9*
CC(=O)Nc1ccc(/C=N/Nc2nc3ccccc3s2)cc1	0.4	nt	-2.8	nt	i	-1.9	nt	nt
CCOc1ccc(/C=C2/SC(=O)NC2=S)cc1	-2.9	33.5*	6.6	-0.1	i	4.3	1.8	14.2
Cc1cccc(N2CCN(CC(=O)Nc3ccc(S(=O)(=O)N4CCOCC4)cc3)CC2)c1C	-11.9	19.0*	-3.0	-0.8	i	0.6	8.7	43.0*

From PubChem BioAssay
